ChEMBL document CHEMBL4028900, “Design of Novel 3-Pyrimidinylazaindole CDK2/9 Inhibitors with Potent In Vitro and In Vivo Antitumor Efficacy in a Triple-Negative Breast Cancer Model” (J Med Chem, 2017)

Assays:
[1] = molecular target: Insulin receptor-related protein (Homo sapiens) (UniProt P14616); test: Inhibition of IRR (unknown origin) at 100 nM relative to control
[2] = molecular target: Tyrosine-protein kinase JAK3 (Homo sapiens) (UniProt P52333); test: Inhibition of JAK3 (unknown origin) at 500 nM relative to control
[3] = molecular target: Serine/threonine-protein kinase Sgk1 (Homo sapiens) (UniProt O00141); test: Inhibition of SGK (unknown origin) at 500 nM relative to control
[4] = molecular target: Serine/threonine-protein kinase PLK1 (Homo sapiens) (UniProt P53350); test: Inhibition of PLK1 (unknown origin) at 100 nM relative to control
[5] = molecular target: Serine/threonine-protein kinase 26 (Homo sapiens) (UniProt Q9P289); test: Inhibition of MST4 (unknown origin) at 500 nM relative to control
[6] = system: T47D; test: Antiproliferative activity against human T47D cells after 72 hrs by SRB assay
[7] = molecular target: Serine/threonine-protein kinase PLK1 (Homo sapiens) (UniProt P53350); test: Inhibition of PLK1 (unknown origin) at 500 nM relative to control
[8] = system: MDA-MB-231; test: Antiproliferative activity against human MDA-MB-231 cells
[9] = Selectivity ratio of IC50 for HEK cells to IC50 for human MCF7 cells
[10] = molecular target: Protein-tyrosine kinase 6 (Homo sapiens) (UniProt Q13882); test: Inhibition of BRK (unknown origin) at 100 nM relative to control
[11] = molecular target: Ribosomal protein S6 kinase beta-1 (Homo sapiens) (UniProt P23443); test: Inhibition of S6K1 (unknown origin) at 100 nM relative to control
[12] = molecular target: Dual specificity tyrosine-phosphorylation-regulated kinase 1A (Homo sapiens) (UniProt Q13627); conditions: at 100 nM
[13] = system: 4T1; test: Antitumor activity against mouse 4T1 cells allografted in Balb/C mouse assessed as tumor growth inhibition at 15 mg/kg, iv administered every 3 days for 21 days measured 2 times for every week during dosing relative to control; assay type: functional; conditions: 4T1, iv, read-out: TGI
[14] = molecular target: Insulin receptor-related protein (Homo sapiens) (UniProt P14616); test: Inhibition of IRR (unknown origin) at 500 nM relative to control
[15] = molecular target: Inhibitor of nuclear factor kappa-B kinase subunit beta (Homo sapiens) (UniProt O14920); test: Inhibition of IKKbeta (unknown origin) at 100 nM relative to control
[16] = molecular target: Tyrosine-protein kinase CSK (Homo sapiens) (UniProt P41240); test: Inhibition of CSK (unknown origin) at 500 nM relative to control
[17] = molecular target: Serine/threonine-protein kinase Nek6 (Homo sapiens) (UniProt Q9HC98); test: Inhibition of NEK6 (unknown origin) at 500 nM relative to control
[18] = molecular target: Glycogen synthase kinase-3 beta (Homo sapiens) (UniProt P49841); test: Inhibition of GSK3b (unknown origin) at 100 nM relative to control
[19] = molecular target: Serine/threonine-protein kinase Sgk1 (Homo sapiens) (UniProt O00141); test: Inhibition of SGK (unknown origin) at 100 nM relative to control
[20] = molecular target: Protein-tyrosine kinase 6 (Homo sapiens) (UniProt Q13882); test: Inhibition of BRK (unknown origin) at 500 nM relative to control
[21] = molecular target: Dual specificity tyrosine-phosphorylation-regulated kinase 1A (Homo sapiens) (UniProt Q13627); conditions: at 500 nM
[22] = molecular target: Glycogen synthase kinase-3 beta (Homo sapiens) (UniProt P49841); test: Inhibition of GSK3b (unknown origin) at 500 nM relative to control
[23] = molecular target: Serine/threonine-protein kinase Chk1 (Homo sapiens) (UniProt O14757); test: Inhibition of CHK1 (unknown origin) at 100 nM relative to control
[24] = system: HCT-116; test: Antiproliferative activity against human HCT116 cells after 72 hrs by SRB assay; conditions: HCT-116, 72 h
[25] = molecular target: Tyrosine-protein kinase Lck (Homo sapiens) (UniProt P06239); test: Inhibition of LCK (unknown origin) at 500 nM relative to control
[26] = molecular target: Serine/threonine-protein kinase 26 (Homo sapiens) (UniProt Q9P289); test: Inhibition of MST4 (unknown origin) at 100 nM relative to control
[27] = system: BT-549; test: Antiproliferative activity against human BT549 cells
[28] = Antiproliferative activity against HEK cells; conditions: Homo sapiens, HEK293
[29] = molecular target: Vascular endothelial growth factor receptor 1 (Homo sapiens) (UniProt P17948); test: Inhibition of VEGFR1 (unknown origin) at 500 nM relative to control
[30] = molecular target: Aurora kinase A (Homo sapiens) (UniProt O14965); test: Inhibition of aurora A (unknown origin) at 100 nM relative to control
[31] = system: 4T1; test: Antiproliferative activity against mouse 4T1 cells after 24 hrs by MTT assay; conditions: 4T1, 24 h
[32] = system: MDA-MB-468; test: Antiproliferative activity against human MDA-MB-468 cells
[33] = molecular target: Phosphatidylinositol 4,5-bisphosphate 3-kinase catalytic subunit alpha isoform (Homo sapiens) (UniProt P42336); test: Inhibition of PI3Kalpha (unknown origin) at 500 nM relative to control
[34] = molecular target: Tyrosine-protein kinase Lck (Homo sapiens) (UniProt P06239); test: Inhibition of LCK (unknown origin) at 100 nM relative to control
[35] = molecular target: Vascular endothelial growth factor receptor 1 (Homo sapiens) (UniProt P17948); test: Inhibition of VEGFR1 (unknown origin) at 100 nM relative to control
[36] = Plasma concentration in BALB/c mouse at 2.5 mg/kg, iv at 0.25 hrs by LC/MS-MS analysis; assay type: ADME, organism-based
[37] = molecular target: Mitogen-activated protein kinase 10 (Homo sapiens) (UniProt P53779); test: Inhibition of JNK3 (unknown origin) at 100 nM relative to control
[38] = molecular target: Serine/threonine-protein kinase Nek6 (Homo sapiens) (UniProt Q9HC98); test: Inhibition of NEK6 (unknown origin) at 100 nM relative to control
[39] = system: SH-SY5Y; test: Antiproliferative activity against human SH-SY5Y cells after 24 hrs by MTT assay; assay type: functional, cell-based
[40] = molecular target: Tyrosine-protein kinase CSK (Homo sapiens) (UniProt P41240); test: Inhibition of CSK (unknown origin) at 100 nM relative to control
[41] = molecular target: Phosphatidylinositol 4,5-bisphosphate 3-kinase catalytic subunit alpha isoform (Homo sapiens) (UniProt P42336); test: Inhibition of PI3Kalpha (unknown origin) at 100 nM relative to control
[42] = molecular target: Ribosomal protein S6 kinase beta-1 (Homo sapiens) (UniProt P23443); test: Inhibition of S6K1 (unknown origin) at 500 nM relative to control
[43] = molecular target: Aurora kinase A (Homo sapiens) (UniProt O14965); test: Inhibition of aurora A (unknown origin) at 500 nM relative to control
[44] = molecular target: Mitogen-activated protein kinase 10 (Homo sapiens) (UniProt P53779); test: Inhibition of JNK3 (unknown origin) at 500 nM relative to control
[45] = molecular target: Tyrosine-protein kinase JAK3 (Homo sapiens) (UniProt P52333); test: Inhibition of JAK3 (unknown origin) at 100 nM relative to control
[46] = molecular target: Inhibitor of nuclear factor kappa-B kinase subunit beta (Homo sapiens) (UniProt O14920); test: Inhibition of IKKbeta (unknown origin) at 500 nM relative to control
[47] = Plasma concentration in BALB/c mouse at 2.5 mg/kg, iv at 1 hr by LC/MS-MS analysis; assay type: ADME, organism-based
[48] = Plasma concentration in BALB/c mouse at 2.5 mg/kg, iv at […] by LC/MS-MS analysis; assay type: ADME, organism-based
[49] = system: MCF7; test: Antiproliferative activity against human MCF7 cells
[50] = Plasma concentration in BALB/c mouse at 2.5 mg/kg, iv at 0.5 hrs by LC/MS-MS analysis; assay type: ADME, organism-based
[51] = molecular target: Serine/threonine-protein kinase Chk1 (Homo sapiens) (UniProt O14757); test: Inhibition of CHK1 (unknown origin) at 500 nM relative to control
[52] = system: 4T1; test: Antitumor activity against mouse 4T1 cells allografted in Balb/C mouse assessed as tumor growth inhibition at 5 mg/kg, iv administered every 3 days for 21 days measured 2 times for every week during dosing relative to control; assay type: functional; conditions: 4T1, iv, read-out: TGI
Outline: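 4T1 cells were grown in RPMI-1640 with 10% FBS, pyruvate and NEAA at 37 °C and 5% CO2. Female Balb/C mice received 1×10^6 cells into the second mammary fat pad. At about 100 mm3, mice were grouped five per group and dosed by tail vein in 200 µL (PBS diluent) every three days for 21 days. Tumor volume (L×B²/2, caliper) and body weight were taken twice weekly. The experiment was repeated twice.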

[53] = system: Mus musculus; test: Toxicity in Balb/C mouse allografted with mouse 4T1 cells assessed as mortality at 5 mg/kg, iv administered every 3 days for 21 days; assay type: organism-based; conditions: in vivo
[54] = system: Mus musculus; test: Toxicity in Balb/C mouse allografted with mouse 4T1 cells assessed as body weight loss at 5 mg/kg, iv administered every 3 days for 21 days measured 2 times for every week during dosing; assay type: organism-based; conditions: in vivo
Outline: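 Female Balb/c mice received 1×10^6 4T1 cells into the second mammary fat pad. At about 100 mm3 tumor volume they were split into groups of five. Doses were given iv by tail vein in 200 µL every three days for 21 days, with a PBS diluent control. Body weight and tumor size were measured twice weekly, and the experiment was repeated twice.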

Insulin receptor-related protein (Homo sapiens), sequence (P14616 27-742 limits assumed): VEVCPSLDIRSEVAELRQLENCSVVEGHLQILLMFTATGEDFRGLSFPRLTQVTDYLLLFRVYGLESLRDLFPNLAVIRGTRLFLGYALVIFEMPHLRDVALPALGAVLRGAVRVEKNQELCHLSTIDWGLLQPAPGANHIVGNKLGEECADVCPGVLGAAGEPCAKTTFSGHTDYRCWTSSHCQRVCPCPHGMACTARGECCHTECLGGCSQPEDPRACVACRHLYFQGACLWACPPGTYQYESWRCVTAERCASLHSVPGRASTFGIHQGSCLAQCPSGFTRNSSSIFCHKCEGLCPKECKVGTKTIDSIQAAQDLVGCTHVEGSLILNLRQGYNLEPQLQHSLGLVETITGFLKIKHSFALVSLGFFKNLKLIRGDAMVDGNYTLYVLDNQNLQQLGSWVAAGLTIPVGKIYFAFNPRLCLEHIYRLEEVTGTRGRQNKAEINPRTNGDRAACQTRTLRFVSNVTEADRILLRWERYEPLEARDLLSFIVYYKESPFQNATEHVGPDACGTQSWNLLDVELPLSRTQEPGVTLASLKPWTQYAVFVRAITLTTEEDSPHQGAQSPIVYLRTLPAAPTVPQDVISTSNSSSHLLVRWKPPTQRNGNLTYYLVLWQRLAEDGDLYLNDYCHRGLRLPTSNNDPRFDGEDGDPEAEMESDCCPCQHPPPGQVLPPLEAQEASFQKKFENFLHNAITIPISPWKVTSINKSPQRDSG
Insulin receptor-related protein (Homo sapiens), sequence (P14616 747-1297 limits assumed): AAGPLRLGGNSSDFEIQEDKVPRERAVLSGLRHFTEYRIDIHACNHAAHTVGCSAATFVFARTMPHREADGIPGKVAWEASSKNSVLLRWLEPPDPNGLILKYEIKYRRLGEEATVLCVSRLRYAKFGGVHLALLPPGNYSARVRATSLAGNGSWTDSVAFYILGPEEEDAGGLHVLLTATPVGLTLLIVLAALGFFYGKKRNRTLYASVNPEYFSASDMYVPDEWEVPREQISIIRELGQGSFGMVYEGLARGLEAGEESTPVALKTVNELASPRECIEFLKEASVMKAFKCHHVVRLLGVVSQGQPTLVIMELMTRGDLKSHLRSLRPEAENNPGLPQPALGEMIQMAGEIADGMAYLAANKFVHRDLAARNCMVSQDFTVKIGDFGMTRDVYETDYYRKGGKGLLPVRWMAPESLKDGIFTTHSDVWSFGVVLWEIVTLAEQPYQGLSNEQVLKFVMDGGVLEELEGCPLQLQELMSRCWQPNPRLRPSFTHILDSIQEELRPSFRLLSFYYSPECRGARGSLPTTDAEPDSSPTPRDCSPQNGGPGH
Vascular endothelial growth factor receptor 1 (Homo sapiens), sequence (P17948 whole entry): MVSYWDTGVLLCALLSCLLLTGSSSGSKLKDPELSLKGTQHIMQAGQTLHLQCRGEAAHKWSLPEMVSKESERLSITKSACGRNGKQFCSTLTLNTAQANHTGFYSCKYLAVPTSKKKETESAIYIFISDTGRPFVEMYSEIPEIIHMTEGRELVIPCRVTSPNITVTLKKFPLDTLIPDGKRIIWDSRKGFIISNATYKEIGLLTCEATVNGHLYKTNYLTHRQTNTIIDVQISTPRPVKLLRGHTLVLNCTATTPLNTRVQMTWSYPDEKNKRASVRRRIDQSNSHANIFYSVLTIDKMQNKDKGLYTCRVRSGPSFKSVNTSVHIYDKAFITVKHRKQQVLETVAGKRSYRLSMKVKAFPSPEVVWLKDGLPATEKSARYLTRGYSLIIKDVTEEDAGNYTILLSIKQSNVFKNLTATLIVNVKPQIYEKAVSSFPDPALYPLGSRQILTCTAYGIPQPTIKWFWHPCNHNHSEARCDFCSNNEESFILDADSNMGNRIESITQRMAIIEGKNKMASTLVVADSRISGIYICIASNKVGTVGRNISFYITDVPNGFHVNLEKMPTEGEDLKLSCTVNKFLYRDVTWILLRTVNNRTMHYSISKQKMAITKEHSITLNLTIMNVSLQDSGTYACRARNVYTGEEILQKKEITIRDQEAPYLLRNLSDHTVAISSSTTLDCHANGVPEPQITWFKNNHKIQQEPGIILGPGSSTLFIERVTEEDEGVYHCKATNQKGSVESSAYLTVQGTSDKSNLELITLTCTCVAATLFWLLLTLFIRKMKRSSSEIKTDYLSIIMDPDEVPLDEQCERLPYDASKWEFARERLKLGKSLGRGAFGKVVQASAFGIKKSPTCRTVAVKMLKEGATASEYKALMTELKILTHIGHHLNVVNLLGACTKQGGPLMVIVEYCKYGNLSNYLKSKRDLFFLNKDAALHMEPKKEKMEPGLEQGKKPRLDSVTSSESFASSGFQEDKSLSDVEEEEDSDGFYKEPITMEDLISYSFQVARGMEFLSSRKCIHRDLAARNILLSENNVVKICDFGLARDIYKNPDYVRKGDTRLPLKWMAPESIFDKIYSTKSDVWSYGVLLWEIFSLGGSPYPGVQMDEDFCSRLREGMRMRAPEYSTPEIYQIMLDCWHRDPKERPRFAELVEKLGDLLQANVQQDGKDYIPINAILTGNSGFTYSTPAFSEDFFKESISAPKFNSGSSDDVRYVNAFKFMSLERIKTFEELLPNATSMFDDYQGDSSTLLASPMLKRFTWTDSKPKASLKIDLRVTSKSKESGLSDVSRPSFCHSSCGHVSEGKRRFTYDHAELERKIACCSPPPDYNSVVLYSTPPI
Glycogen synthase kinase-3 beta (Homo sapiens), sequence (P49841 whole entry, looked up): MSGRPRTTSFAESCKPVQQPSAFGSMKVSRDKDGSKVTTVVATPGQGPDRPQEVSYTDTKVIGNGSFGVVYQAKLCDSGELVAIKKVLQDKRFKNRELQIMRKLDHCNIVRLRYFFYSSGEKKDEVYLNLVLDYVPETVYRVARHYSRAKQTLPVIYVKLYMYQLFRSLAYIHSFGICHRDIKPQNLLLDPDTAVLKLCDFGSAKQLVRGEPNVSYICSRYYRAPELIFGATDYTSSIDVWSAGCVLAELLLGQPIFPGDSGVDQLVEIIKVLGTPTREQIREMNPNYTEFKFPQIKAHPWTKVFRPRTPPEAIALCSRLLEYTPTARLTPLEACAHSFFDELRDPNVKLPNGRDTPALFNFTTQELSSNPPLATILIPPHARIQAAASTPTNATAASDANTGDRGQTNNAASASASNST
Protein-tyrosine kinase 6 (Homo sapiens), sequence (Q13882 whole entry, looked up): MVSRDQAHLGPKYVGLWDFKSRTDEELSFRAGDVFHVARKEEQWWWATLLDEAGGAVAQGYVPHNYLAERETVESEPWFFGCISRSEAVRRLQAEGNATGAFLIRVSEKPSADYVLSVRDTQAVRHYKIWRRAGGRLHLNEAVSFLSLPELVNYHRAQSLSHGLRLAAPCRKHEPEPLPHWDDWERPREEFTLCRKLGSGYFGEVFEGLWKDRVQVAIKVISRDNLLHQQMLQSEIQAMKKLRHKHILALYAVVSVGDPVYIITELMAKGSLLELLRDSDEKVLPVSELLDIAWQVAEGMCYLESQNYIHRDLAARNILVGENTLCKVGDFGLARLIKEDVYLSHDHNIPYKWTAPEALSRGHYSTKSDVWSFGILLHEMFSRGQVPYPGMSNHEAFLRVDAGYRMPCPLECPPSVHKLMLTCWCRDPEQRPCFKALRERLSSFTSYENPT
Tyrosine-protein kinase CSK (Homo sapiens), sequence (P41240 2-450 limits assumed): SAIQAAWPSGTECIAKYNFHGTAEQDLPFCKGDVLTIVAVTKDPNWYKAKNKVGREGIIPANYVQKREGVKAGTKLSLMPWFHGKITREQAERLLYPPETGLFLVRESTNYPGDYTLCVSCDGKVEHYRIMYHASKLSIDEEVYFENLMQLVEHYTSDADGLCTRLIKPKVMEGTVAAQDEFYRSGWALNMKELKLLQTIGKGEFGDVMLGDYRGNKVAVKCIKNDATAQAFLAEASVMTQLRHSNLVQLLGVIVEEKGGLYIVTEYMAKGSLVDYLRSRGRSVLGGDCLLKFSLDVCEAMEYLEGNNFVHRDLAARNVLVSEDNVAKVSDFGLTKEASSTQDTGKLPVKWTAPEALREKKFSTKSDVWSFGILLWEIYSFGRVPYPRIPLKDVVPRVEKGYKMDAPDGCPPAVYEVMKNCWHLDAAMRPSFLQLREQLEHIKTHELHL
Aurora kinase A (Homo sapiens), sequence (O14965 whole entry): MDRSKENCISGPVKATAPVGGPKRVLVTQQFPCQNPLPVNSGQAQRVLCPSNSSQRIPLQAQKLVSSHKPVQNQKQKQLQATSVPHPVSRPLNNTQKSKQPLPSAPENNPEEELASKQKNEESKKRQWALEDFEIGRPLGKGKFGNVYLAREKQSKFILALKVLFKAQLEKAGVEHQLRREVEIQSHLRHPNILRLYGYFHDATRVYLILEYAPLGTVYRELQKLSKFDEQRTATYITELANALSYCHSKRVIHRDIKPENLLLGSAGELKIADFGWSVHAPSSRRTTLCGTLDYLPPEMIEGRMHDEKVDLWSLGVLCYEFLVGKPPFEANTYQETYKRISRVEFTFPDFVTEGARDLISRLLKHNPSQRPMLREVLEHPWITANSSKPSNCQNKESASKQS
Tyrosine-protein kinase Lck (Homo sapiens), sequence (P06239 2-509 limits assumed): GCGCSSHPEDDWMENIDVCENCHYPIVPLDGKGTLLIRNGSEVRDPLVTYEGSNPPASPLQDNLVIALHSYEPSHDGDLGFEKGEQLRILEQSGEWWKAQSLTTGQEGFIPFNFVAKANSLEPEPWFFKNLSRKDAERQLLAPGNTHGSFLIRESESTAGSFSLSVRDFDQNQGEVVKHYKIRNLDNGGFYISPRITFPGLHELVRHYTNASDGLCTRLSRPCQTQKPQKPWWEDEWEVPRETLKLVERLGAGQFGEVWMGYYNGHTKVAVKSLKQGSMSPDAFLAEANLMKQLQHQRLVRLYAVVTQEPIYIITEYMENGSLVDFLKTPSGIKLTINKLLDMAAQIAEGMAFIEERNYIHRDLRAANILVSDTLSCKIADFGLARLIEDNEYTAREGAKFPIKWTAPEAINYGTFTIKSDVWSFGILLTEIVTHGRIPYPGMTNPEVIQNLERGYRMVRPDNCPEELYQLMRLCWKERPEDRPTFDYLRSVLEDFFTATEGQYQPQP

Molecule `COc1ccnc2[nH]cc(-c3ccnc(N)n3)c12` [MERIOLIN 3] has an inhibition [1] of 6.9%, an inhibition [2] of 14.6% and an inhibition [3] of 38.1%. It also gave an inhibition [4] of -1.7%, an inhibition [5] of 11.4% and an IC50 [6] of 200 nM. For the same molecule, the inhibition [7] was 14.6%, the IC50 [8] was 200 nM and the “Ratio IC50” value [9] was 0.94. For the same molecule, the inhibition [10] was 10.6%, the inhibition [11] was 84.5% and the inhibition [12] was 96%. The inhibition in vivo at 15 mg/kg [13] was 95%, the inhibition [14] was -4.6% and the inhibition [15] was 37.2%. For the same molecule, the inhibition [16] was -4.6%, the inhibition [17] was 20.1% and the inhibition [18] was 13.4%. The inhibition [19] was 29.3%, the inhibition [20] was 9.5% and the inhibition [21] was 98.3%. It also gave an inhibition [22] of 13.7%, an inhibition [23] of 13.4% and an IC50 [24] of 100 nM. For the same molecule, the inhibition [25] was 8.3%, the inhibition [26] was 6.7% and the IC50 [27] was 130 nM. The IC50 [28] was 188 nM, the inhibition [29] was 3.1% and the inhibition [30] was 10.6%. For the same molecule, the IC50 [31] was 650 nM, the IC50 [32] was 160 nM and the inhibition [33] was 21.1%. It also gave an inhibition [34] of 7.3%, an inhibition [35] of 0.9% and a concentration at 0.25 h [36] of 141 ng/mL. It also gave an inhibition [37] of -7.9%, an inhibition [38] of 4.1% and an IC50 [39] of 120 nM. It also gave an inhibition [40] of 6.9%, an inhibition [41] of 11.5% and an inhibition [42] of 91.7%. It also gave an inhibition [43] of 9.5%, an inhibition [44] of -2.6% and an inhibition [45] of 31.9%. For the same molecule, the inhibition [46] was 43.8%, the concentration at 1 h [47] was 35.3 ng/mL and the concentration at […] [48] was 313 ng/mL. The IC50 [49] was 200 nM, the concentration at 0.5 h [50] was 54.9 ng/mL and the inhibition [51] was 13.7%.

In the case of `COc1cccc2c1C(=O)c1c(O)c3c(c(O)c1C2=O)C[C@@](O)(C(=O)CO)C[C@@H]3O[C@H]1C[C@H](N)[C@H](O)[C@H](C)O1` [DOXORUBICIN], the inhibition in vivo at 5 mg/kg [52] is reported as 97.3%, the Activity [53] is reported as “Non-Toxic” and the Activity [54] is reported as “Toxic”.
